pIC50: −log10 of the molar value. Converted amounts (≈) assume the structure as drawn. The source made the active and inactive calls. The rule behind the calls is not given here.
Legend:
[1] = test system: RAW264.7; test: Antiinflammatory activity against LPS-induced mouse RAW264.7 cells assessed as inhibition of NO production at 50 uM preincubated for 4 hrs followed by LPS stimulation for 24 hrs by Griess reaction; type: functional
How it was run: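 RAW264.7 cells in DMEM with 5% FBS at 37 °C and 5% CO2 were pretreated at 50 µM for 4 h, then stimulated with or without LPS (1 µg/mL) for 24 h. Nitrite in the supernatant was measured by Griess reagent at 540 nm against a NaNO2 standard curve. At least three independent experiments, each in duplicate; means ± SEM.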

[2] = test system: RAW264.7; test: Antiinflammatory activity against LPS-induced mouse RAW264.7 cells assessed as inhibition of NO production at preincubated for 4 hrs followed by LPS stimulation for 24 hrs by Griess reaction; type: functional, cell-based
How it was run: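 Cells were pretreated for 4 h, then stimulated with LPS (1 µg/mL) for 24 h. Supernatant was mixed with an equal volume of Griess reagent, and nitrite was read at 540 nm against a NaNO2 standard curve. IC50 was obtained by curve fitting.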

[3] = Solubility in water at pH 6.8; type: physicochemical
[4] = Solubility in water at pH 7.4; type: physicochemical
[5] = Solubility in water at pH 1.2; type: physicochemical
[6] = (§1) Acute toxicity in ip dosed Kunming mouse after 14 days by Bliss method; type: organism-based; details: Kunming, in vivo
[7] = test system: Mus musculus; test: Acute toxicity in ip dosed Kunming mouse assessed as mortality after 7 days by Bliss method; type: organism-based; details: in vivo, 168 h
[8] = test system: RAW264.7; test: Cytotoxicity against mouse RAW264.7 cells assessed as cell viability up to 50 uM by MTT assay; type: cell-based
How it was run: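 MTT assay after 12.5-50 µM treatment with LPS stimulation for 24 h. Medium was replaced, then MTT was added to a final 0.5 mg/mL and incubated 4 h at 37 °C. Formazan was dissolved in DMSO and absorbance read at 570 nm. At least three independent experiments in duplicate.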

[9] = Lipophilicity, logP of the compound; type: physicochemical; details: octanol/water
[10] = test system: Mus musculus; test: Acute toxicity in po dosed Kunming mouse after 14 days by Bliss method; details: in vivo, 336 h
[11] = biological target: Transcription factor p65 (Mus musculus) (UniProt Q04207); test: Inhibition of LPS-stimulated NFkappaB p65 nuclear translocation in mouse RAW264.7 cells preincubated with compound followed by LPS-stimulation for 2 hrs by Western blot analysis; type: cell-based
How it was run: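 Cells were pretreated at 12.5-50 µM, then stimulated with LPS (1 µg/mL) for 2 h. Nuclear and cytoplasmic fractions were prepared with an extraction kit and blotted for NF-κB p65 (1:1000). β-actin was the cytoplasmic loading control and lamin the nuclear one. At least three independent experiments in duplicate.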

[12] = biological target: MAP kinase p38 (Mus musculus) (UniProt P47811+O08911+Q9WUI1+Q9Z1B7); test: Effect of p38 phosphorylation in LPS-induced mouse RAW264.7 cells preincubated with the compound followed by LPS-stimulation for 45 mins by Western blot analysis; type: cell-based
[13] = test system: RAW264.7; test: Inhibition of JNK phosphorylation in LPS-induced mouse RAW264.7 cells preincubated with the compound followed by LPS-stimulation for 45 mins by Western blot analysis; type: cell-based
[14] = test system: RAW264.7; test: Antiinflammatory activity against LPS-induced mouse RAW264.7 cells assessed as downregulation of COX2 expression preincubated for 4 hrs followed by LPS stimulation for 24 hrs by Western blot analysis; type: functional, cell-based
How it was run: (§2)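 Cells serum-starved overnight, pretreated at 12.5-50 µM, then stimulated with LPS 1 µg/mL for 24 h. Whole-cell lysates were made in RIPA buffer with protease and phosphatase inhibitors, and 30 µg protein was loaded. Blots used iNOS (1:500) or COX-2 (1:10000) antibodies with HRP secondary and ECL detection. Signals were normalised to β-actin and expressed as fold of control. At least three independent experiments, each in duplicate.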

[15] = test system: RAW264.7; test: Antiinflammatory activity against LPS-induced mouse RAW264.7 cells assessed as downregulation of iNOS expression preincubated for 4 hrs followed by LPS stimulation for 24 hrs by Western blot analysis; type: functional, cell-based; how it was run: as §2
[16] = test system: RAW264.7; test: Effect of ERK phosphorylation in LPS-induced mouse RAW264.7 cells preincubated with the compound followed by LPS-stimulation for 45 mins by Western blot analysis; type: cell-based
[17] = test system: RAW264.7; test: Downregulation of TLR4 expression in LPS-induced mouse RAW264.7 cells preincubated with compound followed by LPS-stimulation for 45 mins by Western blot analysis; type: functional, cell-based
[18] = test system: Mus musculus; test: as §1; type: organism-based; details: in vivo, 336 h

Transcription factor p65 (Mus musculus), sequence (Q04207 whole entry): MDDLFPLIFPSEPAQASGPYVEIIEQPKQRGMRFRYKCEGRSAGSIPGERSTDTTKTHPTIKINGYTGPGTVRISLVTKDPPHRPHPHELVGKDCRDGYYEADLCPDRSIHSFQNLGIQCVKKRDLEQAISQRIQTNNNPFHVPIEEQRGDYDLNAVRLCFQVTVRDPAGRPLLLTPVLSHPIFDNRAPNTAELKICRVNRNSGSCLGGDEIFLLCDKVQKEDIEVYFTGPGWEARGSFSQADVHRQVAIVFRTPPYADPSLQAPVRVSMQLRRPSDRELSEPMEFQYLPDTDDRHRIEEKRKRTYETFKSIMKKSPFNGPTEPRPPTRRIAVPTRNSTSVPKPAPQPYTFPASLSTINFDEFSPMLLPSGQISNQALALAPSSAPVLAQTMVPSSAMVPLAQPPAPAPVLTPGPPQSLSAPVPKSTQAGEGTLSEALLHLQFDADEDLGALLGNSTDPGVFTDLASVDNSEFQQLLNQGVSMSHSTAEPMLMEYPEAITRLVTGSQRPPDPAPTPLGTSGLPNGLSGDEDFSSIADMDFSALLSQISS

Row | SMILES | inhibition at 50 µM [1] | other results
1 | COc1cc(OC)cc(C2C(O)c3cc(OC)cc(OC)c3C2c2ccccc2)c1 (configuration not stated) | 76.3% | 
2 | COc1ccc([C@@H]2C(=O)c3ccc(OC)cc3[C@H]2c2ccc(F)cc2)cc1 | 85.9% | 
3 | COc1cc(OC)cc([C@@H]2C(=O)c3cc(OC)cc(OC)c3[C@H]2c2ccc(C)cc2)c1 | 83.3% | 
4 | COc1ccc(C2C(=O)c3ccc(OC)cc3C2c2ccccc2)cc1 (racemic) [listing 1 of 2 here] | 87.6% | pIC50 ([2]; Mus musculus, RAW264.7): 4.63; solubility [3]: 0.0687 mg/mL (≈ 199 µM); solubility [4]: 0.0465 mg/mL (≈ 135 µM); solubility [5]: 0.0383 mg/mL (≈ 111 µM); LD50 at 336 h [6]: 275 mg/kg; Activity [7]: Toxic; Activity [8]: Non-toxic; logP [9]: 1.77; Activity [10]: Dose-dependent effect
5 | COc1ccc(C2C(=O)c3ccc(OC)cc3C2c2ccccc2)cc1 (racemic) [listing 2 of 2 here] |  | inhibition [2]: Dose-dependent effect; inhibition [11]: Dose-dependent effect; Activity [12]: inactive; inhibition [13]: Dose-dependent effect; Activity [14]: Dose-dependent effect; Activity [15]: Dose-dependent effect; Activity [16]: inactive; Activity [17]: Dose-dependent effect
6 | COc1ccc([C@@H]2c3c(OC)cc(OC)cc3C(=O)[C@H]2c2cc(OC)cc(OC)c2)cc1 (relative stereo) | 61% | 
7 | COc1cc(OC)cc([C@@H]2C(=O)c3cc(OC)cc(OC)c3[C@H]2c2ccccc2)c1 (relative stereo) | 69.2% | 
8 | COc1cc(OC)cc([C@@H]2C(=O)c3cc(OC)cc(OC)c3[C@H]2c2ccc(F)cc2)c1 (relative stereo) | 77.3% | 
9 | COc1cc(OC)cc([C@@H]2C(=O)c3cc(OC)cc(OC)c3[C@H]2c2ccc(C(F)(F)F)cc2)c1 (relative stereo) | 71.8% | 
10 | COc1cc(OC)cc([C@@H]2C(=O)c3cc(OC)cc(OC)c3[C@H]2c2cccc(F)c2)c1 (relative stereo) | 65.7% | 
11 | CCOC(=O)[C@@H]1c2c(OC)cc(OC)cc2C(=O)[C@H]1c1cc(OC)cc(OC)c1 (relative stereo) | 64.6% | 
12 | COc1cc(OC)cc([C@@H]2C(=O)c3cc(OC)cc(OC)c3[C@H]2c2ccc(OCc3ccccc3)cc2)c1 (relative stereo) | 65.8% | 
13 | COc1cc(OC)cc([C@@H]2C(=O)c3cc(OC)cc(OC)c3[C@H]2C2CCCCC2)c1 (relative stereo) | 77.3% | 
14 | COc1cc(OC)cc([C@@H]2C(=O)c3cc(OC)cc(OC)c3[C@H]2c2ccc(-c3ccccc3)cc2)c1 (relative stereo) | 73.9% | 
15 | COc1ccc([C@@H]2C(=O)c3ccc(OC)cc3[C@H]2c2ccc(C)cc2)cc1 (relative stereo) | 47.4% | 
16 | COc1ccc([C@@H]2C(=O)c3ccc(OC)cc3[C@H]2c2ccc(C(F)(F)F)cc2)cc1 (relative stereo) | 80% | 
17 | COc1ccc([C@@H]2C(=O)c3ccc(OC)cc3[C@H]2c2cc(OC)cc(OC)c2)cc1 (relative stereo) | 51.6% | 
18 | COc1cc(OC)cc([C@@H]2C(=O)c3cc(OC)cc(OC)c3[C@H]2c2ccc3ccccc3c2)c1 (relative stereo) | 47.4% | 

Row | SMILES | inhibition at 50 µM [1] | other results
19 | CCOc1ccc([C@@H]2c3cc(OC)ccc3C(=O)[C@H]2c2ccc(OC)cc2)cc1 (relative stereo) | 84.4% | 
20 | COc1ccc([C@@H]2C(=O)c3ccc(OC)cc3[C@H]2c2cccc(F)c2)cc1 (relative stereo) | 80% | 
21 | COc1ccc([C@@H]2C(=O)c3ccc(OC)cc3[C@H]2C2CCCCC2)cc1 (relative stereo) | 85.7% | 
22 | COc1cc(OC)cc([C@@H]2c3c(OC)cc(OC)cc3C(=O)[C@H]2c2cc(OC)cc(OC)c2)c1 (relative stereo) | 59.4% | 
23 | CCOc1ccc([C@@H]2c3c(OC)cc(OC)cc3C(=O)[C@H]2c2cc(OC)cc(OC)c2)cc1 (relative stereo) | 80.9% | 
24 | COc1ccc([C@@H]2C(=O)c3ccc(OC)cc3[C@H]2c2ccc3ccccc3c2)cc1 (relative stereo) | 58.7% | 
25 | COc1cc(OC)cc([C@@H]2C(=O)c3cc(OC)cc(OC)c3[C@H]2Cc2ccccc2)c1 (relative stereo) | 86.9% | 
26 | COc1ccc([C@@H]2c3cc(OC)ccc3C(=O)[C@H]2c2ccc(OC)cc2)cc1 (relative stereo) | 79.3% | 
27 | COc1ccc([C@@H]2C(=O)c3ccc(OC)cc3[C@H]2c2ccc(OC(F)(F)F)cc2)cc1 (relative stereo) | 76.3% | 
28 | COc1cc(OC)cc([C@@H]2C(=O)c3cc(OC)cc(OC)c3[C@H]2c2ccc(OC(F)(F)F)cc2)c1 (relative stereo) | 65.6% | 
29 | COc1cc(OC)cc([C@@H]2C(=O)c3cc(OC)cc(OC)c3[C@H]2c2ccc(O)cc2)c1 (relative stereo) | 65.6% | 
30 | COc1ccc([C@@H]2C(=O)c3ccc(OC)cc3[C@H]2c2ccc(-c3ccccc3)cc2)cc1 (relative stereo) | 57.5% | 
31 | COc1ccc(C2C(=O)c3ccc(OC)cc3C2c2ccccc2)cc1 (single isomer, unassigned; (+)) [listing 1 of 2 here] |  | pIC50 ([2]; raw264.7): 4.63
32 | COc1ccc(C2C(=O)c3ccc(OC)cc3C2c2ccccc2)cc1 (single isomer, unassigned; (+)) [listing 2 of 2 here] |  | inhibition [2]: Dose-dependent effect
33 | COc1ccc(C2C(=O)c3ccc(OC)cc3C2c2ccccc2)cc1 (single isomer, unassigned; (-)) [listing 1 of 2 here] |  | pIC50 ([2]; raw264.7): 4.63; LD50 [18]: 275 mg/kg
34 | COc1ccc(C2C(=O)c3ccc(OC)cc3C2c2ccccc2)cc1 (single isomer, unassigned; (-)) [listing 2 of 2 here] |  | inhibition [2]: Dose-dependent effect
35 | Oc1ccc(/C=C/c2cc(O)cc(O)c2)cc1 [RESVERATROL] | 35% | 
